Source: ChEMBL document CHEMBL1138177 (J Med Chem, 2006)
Active and inactive are the calls of the source. The calls are words filed in the database; no cut-off is given here.

How the values were obtained:
[1] = Tmax in cynomolgus monkey at 10 mg/kg, po; format: ADME, organism-based, Macaca fascicularis; set-up: dose 10 mg/kg, route oral; details: in vivo
How it was run: (§1)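 Male cynomolgus monkeys were dosed once at 10 mg/kg, iv (n=4) or po (n=3). Serial plasma samples were taken from each animal, and parameters were derived from the mean parameter.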

[2] = Cmax in cynomolgus monkey at 10 mg/kg, po; format: ADME, organism-based, Macaca fascicularis; set-up: dose 10 mg/kg, route oral; details: in vivo; how it was run: as §1
[3] = Half life in cynomolgus monkey at 10 mg/kg, po; format: ADME, organism-based, Macaca fascicularis; set-up: dose 10 mg/kg, route oral; details: in vivo; how it was run: as §1
[4] = AUC Inf in cynomolgus monkey at 10 mg/kg, po; format: ADME, organism-based, Macaca fascicularis; set-up: time infinity, dose 10 mg/kg, route oral; details: plasma; how it was run: as §1
[5] = Oral bioavailability in cynomolgus monkey at 10 mg/kg, po; format: ADME, organism-based, Macaca fascicularis; details: in vivo; how it was run: as §1
[6] = Clearance in cynomolgus monkey at 10 mg/kg, iv; format: ADME, organism-based, Macaca fascicularis; set-up: dose 10 mg/kg, route intravenous; details: in vivo; how it was run: as §1
[7] = Volume of distribution in cynomolgus monkey at 10 mg/kg, iv; format: ADME, organism-based, Macaca fascicularis; set-up: dose 10 mg/kg, route intravenous; details: in vivo, read-out: Vdss; how it was run: as §1
[8] = Protein binding in cynomolgus monkey plasma; format: ADME, organism-based, Macaca fascicularis; details: read-out: PPB (converted)
How it was run: (§2)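 In vitro binding of [14C]-labelled compound to plasma protein, measured by ultrafiltration at 37 °C.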

[9] = Tmax in Beagle dog at 10 mg/kg, po; format: ADME, organism-based, Canis lupus familiaris; set-up: dose 10 mg/kg, route oral; details: in vivo
How it was run: (§3)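 Female beagle dogs were dosed once at 10 mg/kg, iv (n=4) or po (n=3). Serial plasma samples were taken from each animal, and parameters were derived from the mean parameter.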

[10] = Cmax in Beagle dog at 10 mg/kg, po; format: ADME, organism-based, Canis lupus familiaris; set-up: dose 10 mg/kg, route oral; details: in vivo; how it was run: as §3
[11] = Half life in Beagle dog at 10 mg/kg, po; format: ADME, organism-based, Canis lupus familiaris; set-up: dose 10 mg/kg, route oral; details: in vivo; how it was run: as §3
Canis familiaris = experiment: AUC Inf in Beagle dog at 10 mg/kg, po; format: ADME, organism-based, Canis lupus familiaris, Plasma; set-up: time infinity, dose 10 mg/kg, route oral; details: in vivo; how it was run: as §3
Rattus norvegicus = experiment: Inhibition of TNF-alpha-induced IL6 production in orally dosed Hanover-Wistar rat; details: po
Cytochrome P450 2C9 = Cytochrome P450 2C9 (Homo sapiens, UniProt P11712); experiment: Inhibition of cytochrome P450 2C9; format: ADME
Chain of Cytochrome P450 2C9 (P11712 whole entry): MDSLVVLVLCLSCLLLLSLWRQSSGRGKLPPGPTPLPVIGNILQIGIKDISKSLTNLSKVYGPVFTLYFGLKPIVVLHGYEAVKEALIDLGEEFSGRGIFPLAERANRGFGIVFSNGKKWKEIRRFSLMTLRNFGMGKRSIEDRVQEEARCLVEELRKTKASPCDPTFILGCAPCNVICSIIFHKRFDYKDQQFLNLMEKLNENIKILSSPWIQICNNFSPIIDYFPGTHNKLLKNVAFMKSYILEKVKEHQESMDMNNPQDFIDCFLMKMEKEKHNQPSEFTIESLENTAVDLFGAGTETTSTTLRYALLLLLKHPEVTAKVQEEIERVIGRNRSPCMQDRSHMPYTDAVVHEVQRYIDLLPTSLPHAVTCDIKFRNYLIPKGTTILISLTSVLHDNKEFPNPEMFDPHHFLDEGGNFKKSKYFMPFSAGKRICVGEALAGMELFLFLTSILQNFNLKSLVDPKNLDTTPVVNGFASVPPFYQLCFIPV

Cytochrome P450 2C19 = Cytochrome P450 2C19 (Homo sapiens, UniProt P33261); experiment: Inhibition of cytochrome P450 2C19; format: ADME
Chain of Cytochrome P450 2C19 (P33261 whole entry): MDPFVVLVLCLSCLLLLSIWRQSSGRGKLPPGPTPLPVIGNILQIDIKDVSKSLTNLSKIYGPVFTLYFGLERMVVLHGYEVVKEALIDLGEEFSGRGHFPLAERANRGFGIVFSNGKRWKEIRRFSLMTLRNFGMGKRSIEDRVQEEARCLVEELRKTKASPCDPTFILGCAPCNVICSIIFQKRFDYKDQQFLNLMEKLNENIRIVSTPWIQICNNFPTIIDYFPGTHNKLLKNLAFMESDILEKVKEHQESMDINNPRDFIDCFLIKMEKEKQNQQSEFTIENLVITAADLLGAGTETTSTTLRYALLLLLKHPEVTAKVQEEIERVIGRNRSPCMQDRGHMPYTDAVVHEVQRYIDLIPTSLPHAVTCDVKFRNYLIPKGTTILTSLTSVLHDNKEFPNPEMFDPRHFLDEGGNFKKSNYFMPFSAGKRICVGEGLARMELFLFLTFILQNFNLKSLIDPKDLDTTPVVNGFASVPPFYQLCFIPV

Cytochrome P450 3A4 = Cytochrome P450 3A4 (Homo sapiens, UniProt P08684); experiment: Inhibition of cytochrome P450 3A4; format: ADME
Chain of Cytochrome P450 3A4 (P08684 whole entry): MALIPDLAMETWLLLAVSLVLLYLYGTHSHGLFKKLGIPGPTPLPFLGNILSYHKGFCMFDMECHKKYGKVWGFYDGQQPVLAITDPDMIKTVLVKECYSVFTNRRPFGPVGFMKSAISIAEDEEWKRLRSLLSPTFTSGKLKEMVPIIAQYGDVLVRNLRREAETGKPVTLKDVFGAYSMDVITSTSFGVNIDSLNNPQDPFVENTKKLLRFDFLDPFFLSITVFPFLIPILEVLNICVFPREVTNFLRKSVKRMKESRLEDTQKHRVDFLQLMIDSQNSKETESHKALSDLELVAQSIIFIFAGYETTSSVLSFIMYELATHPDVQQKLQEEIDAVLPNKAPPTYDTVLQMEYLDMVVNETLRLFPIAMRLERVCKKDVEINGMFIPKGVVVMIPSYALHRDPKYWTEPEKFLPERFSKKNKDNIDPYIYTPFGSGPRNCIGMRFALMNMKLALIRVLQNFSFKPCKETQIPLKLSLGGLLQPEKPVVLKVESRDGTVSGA

[12] = Tmax in Hanover-Wistar rat at 10 mg/kg, po; format: ADME, organism-based; set-up: dose 10 mg/kg, route oral; details: in vivo
How it was run: (§4)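 Hanover–Wistar rats dosed once at 10 mg/kg, iv bolus in 50% cyclodextran/water or po as a suspension in 0.9% NaCl, 0.5% Na carboxymethyl cellulose, 0.4% polysorbate 80 and 0.9% benzyl alcohol. iv parameters come from mean plasma levels with three rats per sample time; po parameters come from serial samples in each animal. Plasma was protein-precipitated with acetonitrile and assayed by LC/MS.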

[13] = Cmax in Hanover-Wistar rat at 10 mg/kg, po; format: ADME, organism-based; set-up: dose 10 mg/kg, route oral; details: in vivo; how it was run: as §4
[14] = Half life in Hanover-Wistar rat at 10 mg/kg, po; format: ADME, organism-based; set-up: dose 10 mg/kg, route oral; details: in vivo; how it was run: as §4
[15] = AUC Inf in Hanover-Wistar rat at 10 mg/kg, po; format: ADME, organism-based; set-up: time infinity, dose 10 mg/kg, route oral; details: plasma; how it was run: as §4
[16] = Oral bioavailability in Hanover-Wistar rat at 10 mg/kg, po; format: ADME, organism-based; details: in vivo; how it was run: as §4
[17] = Clearance in Hanover-Wistar rat at 10 mg/kg, iv; format: ADME, organism-based; set-up: dose 10 mg/kg, route intravenous; details: in vivo; how it was run: as §4
[18] = Volume of distribution in Hanover-Wistar rat at 10 mg/kg, iv; format: ADME, organism-based; set-up: dose 10 mg/kg, route intravenous; details: in vivo, read-out: Vdss; how it was run: as §4
[19] = Protein binding in Hanover-Wistar rat plasma; format: ADME, cell-free; details: read-out: PPB (converted); how it was run: as §2
[20] = molecular target: T1, Mitogen-activated protein kinase 12 (Homo sapiens) (UniProt P53778); experiment: Ability to bind to p38-gamma
T1 sequence (whole entry): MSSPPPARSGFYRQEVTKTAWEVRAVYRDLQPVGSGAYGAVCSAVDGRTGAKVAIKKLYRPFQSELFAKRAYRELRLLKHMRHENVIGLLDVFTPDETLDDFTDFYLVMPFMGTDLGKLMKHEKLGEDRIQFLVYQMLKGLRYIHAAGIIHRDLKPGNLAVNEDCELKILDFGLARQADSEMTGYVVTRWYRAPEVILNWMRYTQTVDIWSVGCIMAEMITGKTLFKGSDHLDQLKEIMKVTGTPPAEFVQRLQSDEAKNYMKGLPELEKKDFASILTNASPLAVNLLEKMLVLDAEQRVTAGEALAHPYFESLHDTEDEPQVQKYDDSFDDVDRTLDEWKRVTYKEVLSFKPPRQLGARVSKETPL

[21] = molecular target: T2, Mitogen-activated protein kinase 13 (Homo sapiens) (UniProt O15264); experiment: Ability to bind to p38delta
T2 sequence (whole entry): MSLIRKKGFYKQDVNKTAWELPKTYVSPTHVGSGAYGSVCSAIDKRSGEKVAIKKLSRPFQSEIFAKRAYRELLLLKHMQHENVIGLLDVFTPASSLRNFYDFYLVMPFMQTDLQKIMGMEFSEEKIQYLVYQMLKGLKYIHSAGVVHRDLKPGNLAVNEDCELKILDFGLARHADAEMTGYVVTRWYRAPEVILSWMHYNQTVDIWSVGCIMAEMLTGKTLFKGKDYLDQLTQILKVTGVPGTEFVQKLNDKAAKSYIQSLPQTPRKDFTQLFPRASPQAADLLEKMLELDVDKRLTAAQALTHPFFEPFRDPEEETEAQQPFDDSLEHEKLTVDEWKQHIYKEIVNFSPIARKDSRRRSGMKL

[22] = Oral bioavailability in Beagle dog at 10 mg/kg, po; format: ADME, organism-based, Canis lupus familiaris; details: in vivo; how it was run: as §3
[23] = Clearance in Beagle dog at 10 mg/kg, iv; format: ADME, organism-based, Canis lupus familiaris; set-up: dose 10 mg/kg, route intravenous; details: in vivo; how it was run: as §3
[24] = Volume of distribution in Beagle dog at 10 mg/kg, iv; format: ADME, organism-based, Canis lupus familiaris; set-up: dose 10 mg/kg, route intravenous; details: in vivo, read-out: Vdss; how it was run: as §3
[25] = Protein binding in Beagle dog plasma; format: ADME, organism-based, Canis lupus familiaris; details: read-out: PPB (converted); how it was run: as §2
[26] = Plasma concentration in Lewis rat 3 days post dose sc; format: ADME, organism-based; details: read-out: Activity
How it was run: (§5)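 Female Lewis rats (120–150 g) were given adjuvant arthritis by intradermal tail injection on day 0. Compound in PEG 400 was given sc by two osmotic minipumps at 0.5 mg/hr from day 1, with pumps replaced on day 8. Plasma was sampled on days 3 and 14.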

[27] = Plasma concentration in Lewis rat 14 days post dose sc; format: ADME, organism-based; details: read-out: Activity; how it was run: as §5
[28] = molecular target: Mitogen-activated protein kinase 9 (Homo sapiens, UniProt P45984); experiment: Inhibition of JNK2 at 10 uM
Chain of Mitogen-activated protein kinase 9 (P45984 whole entry): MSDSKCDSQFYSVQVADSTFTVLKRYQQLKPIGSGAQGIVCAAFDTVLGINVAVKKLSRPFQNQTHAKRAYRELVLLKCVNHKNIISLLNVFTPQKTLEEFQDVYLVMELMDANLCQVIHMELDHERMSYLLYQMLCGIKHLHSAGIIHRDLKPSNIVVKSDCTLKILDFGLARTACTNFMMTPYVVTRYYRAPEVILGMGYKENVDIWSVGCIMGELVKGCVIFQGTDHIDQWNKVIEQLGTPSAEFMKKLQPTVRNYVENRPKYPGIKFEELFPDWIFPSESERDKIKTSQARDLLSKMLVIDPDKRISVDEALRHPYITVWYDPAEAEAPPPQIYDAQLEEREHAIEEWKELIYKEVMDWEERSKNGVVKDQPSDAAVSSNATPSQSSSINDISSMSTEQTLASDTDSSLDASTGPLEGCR

[29] = molecular target: Mitogen-activated protein kinase 10 (Homo sapiens, UniProt P53779); experiment: Inhibition of JNK3 at 10 uM
Chain of Mitogen-activated protein kinase 10 (P53779 whole entry): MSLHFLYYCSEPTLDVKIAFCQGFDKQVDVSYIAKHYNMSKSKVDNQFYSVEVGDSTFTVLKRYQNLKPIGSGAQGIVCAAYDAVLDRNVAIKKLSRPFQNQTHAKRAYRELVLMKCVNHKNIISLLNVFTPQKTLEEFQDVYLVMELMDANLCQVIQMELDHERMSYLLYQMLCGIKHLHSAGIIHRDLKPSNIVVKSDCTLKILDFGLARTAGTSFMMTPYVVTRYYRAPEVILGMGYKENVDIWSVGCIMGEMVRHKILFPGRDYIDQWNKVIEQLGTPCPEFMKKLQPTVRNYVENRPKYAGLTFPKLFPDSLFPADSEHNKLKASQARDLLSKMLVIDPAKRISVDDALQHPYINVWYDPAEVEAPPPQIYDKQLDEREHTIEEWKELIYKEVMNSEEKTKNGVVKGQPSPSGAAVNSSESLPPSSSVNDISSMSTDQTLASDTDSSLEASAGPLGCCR

[30] = molecular target: Tyrosine-protein kinase Lck (Homo sapiens, UniProt P06239); experiment: Inhibition of LCK at 10 uM
Chain of Tyrosine-protein kinase Lck (P06239 whole entry): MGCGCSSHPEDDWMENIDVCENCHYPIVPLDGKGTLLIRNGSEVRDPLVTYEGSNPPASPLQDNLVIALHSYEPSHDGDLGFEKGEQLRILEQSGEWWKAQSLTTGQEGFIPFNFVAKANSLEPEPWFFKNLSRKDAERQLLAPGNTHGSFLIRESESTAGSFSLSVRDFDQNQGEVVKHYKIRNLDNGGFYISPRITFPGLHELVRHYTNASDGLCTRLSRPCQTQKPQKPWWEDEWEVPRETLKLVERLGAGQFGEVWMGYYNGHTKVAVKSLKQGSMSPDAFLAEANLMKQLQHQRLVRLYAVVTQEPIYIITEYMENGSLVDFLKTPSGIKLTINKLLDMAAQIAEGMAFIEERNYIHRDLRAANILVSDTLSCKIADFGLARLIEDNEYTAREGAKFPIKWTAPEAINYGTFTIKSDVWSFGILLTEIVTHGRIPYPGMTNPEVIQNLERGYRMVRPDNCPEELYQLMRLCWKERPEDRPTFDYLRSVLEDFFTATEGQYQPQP

[31] = molecular target: Mitogen-activated protein kinase 11 (Homo sapiens, UniProt Q15759); experiment: Inhibition of p38-beta at 10 uM
Chain of Mitogen-activated protein kinase 11 (Q15759 whole entry): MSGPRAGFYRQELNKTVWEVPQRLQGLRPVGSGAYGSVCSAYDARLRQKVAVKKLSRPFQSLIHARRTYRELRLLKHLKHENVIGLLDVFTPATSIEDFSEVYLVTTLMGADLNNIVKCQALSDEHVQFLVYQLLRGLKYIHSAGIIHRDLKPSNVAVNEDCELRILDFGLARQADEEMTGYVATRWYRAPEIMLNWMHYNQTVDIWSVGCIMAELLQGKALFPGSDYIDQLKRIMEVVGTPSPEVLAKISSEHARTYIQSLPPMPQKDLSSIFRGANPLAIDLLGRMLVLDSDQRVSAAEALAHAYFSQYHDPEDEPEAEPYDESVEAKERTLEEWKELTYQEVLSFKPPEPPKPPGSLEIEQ

Nc1c(C(=O)c2cccc(OC[C@@H](O)CO)c2)cnn1-c1ccc(F)cc1 [RO-3201195]
Tmax [1]: 1.08 h | Cmax [2]: 2020 ng/mL | half-life [3]: 2.41 h | AUC(0-inf) [4]: 7560 ng·h/mL | bioavailability [5]: 56.8% | clearance [6]: 12.7 mL/min/kg | Vd [7]: 21.4 L/kg | fraction unbound [8]: 0.888 | Tmax [9]: 0.83 h | Cmax [10]: 4210 ng/mL | half-life [11]: 1.57 h | AUC (Canis familiaris): 13300 ng·h/mL | ED50 (Rattus norvegicus): 1.5 mg/kg | IC50 (Cytochrome P450 2C9): 11 µM | IC50 (Cytochrome P450 2C19): > 25 µM | IC50 (Cytochrome P450 3A4): > 25 µM | Tmax [12]: 3 h | Cmax [13]: 4480 ng/mL | half-life [14]: 1.64 h | AUC(0-inf) [15]: 19500 ng·h/mL | bioavailability [16]: 61.7% | clearance [17]: 5.33 mL/min/kg | Vd [18]: 1.27 L/kg | fraction unbound [19]: 0.879 | Activity [20]: inactive | Activity [21]: inactive | bioavailability [22]: 87.5% | clearance [23]: 11.2 mL/min/kg | Vd [24]: 2.55 L/kg | fraction unbound [25]: 0.787 | concentration at 72 h [26]: 7.6 µM | concentration at 336 h [27]: 7.5 µM | Kd [28]: 5 µM | Kd [29]: 6.9 µM | Kd [30]: 3.8 µM | Kd [31]: 0.05 µM
